According to PubChem BioAssay AID623984 (Vanderbilt High Throughput Screening Facility, 2012):
Calls of active or inactive are those of the source. No rule for the calls is given here.

Molecular target: Inward rectifier potassium channel 2 (Homo sapiens) (UniProt P63252)
Experiment: KCNJ2 inward rectifier thallium flux activity – cell-based, human, concentration-response, selectivity assay for GIRK activator project, dose response (AID 623984)
Conditions: T-REx-293 hKir2.1, thallium flux FluoZin-2; series mostly up to 100 µM
How it was run: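 System: hKir2.1 T-REx-293 cells, tetracycline-induced | Benchmarks: Vehicle wells as reference, uninduced wells as background | Measured by: Thallium flux fluorescence, FluoZin-2 AM dye, sampled at 1 Hz | Timing: Compound exposure 4 min before thallium stimulus | Reagent: Bicarbonate thallium stimulus (Tl2SO4, NaHCO3, pH 7.4) plus EC20 glutamate | Replicates: Triplicates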

Chain of Inward rectifier potassium channel 2 (Homo sapiens) (P63252 whole entry, looked up): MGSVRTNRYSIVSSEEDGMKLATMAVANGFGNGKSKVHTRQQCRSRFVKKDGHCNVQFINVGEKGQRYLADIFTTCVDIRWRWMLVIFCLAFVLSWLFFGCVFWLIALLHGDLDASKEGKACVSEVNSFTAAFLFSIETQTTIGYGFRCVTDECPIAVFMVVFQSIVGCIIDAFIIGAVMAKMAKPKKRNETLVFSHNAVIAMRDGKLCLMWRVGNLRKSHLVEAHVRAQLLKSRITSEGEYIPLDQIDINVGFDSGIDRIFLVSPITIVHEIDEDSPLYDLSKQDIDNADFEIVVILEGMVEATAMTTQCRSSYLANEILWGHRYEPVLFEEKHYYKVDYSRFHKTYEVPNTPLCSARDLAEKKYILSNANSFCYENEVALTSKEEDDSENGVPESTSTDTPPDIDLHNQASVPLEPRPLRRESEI

For `Cc1cc(NC(=O)Nc2ccc(F)c(F)c2)n(-c2ccccc2)n1`, the outcome was “inactive”.
